Experimental data taken from article PMC2233693 (The Journal of General Physiology, 2000).
Residue numbers refer to the chain shown, from its start. Like-named read-outs stand apart in the source and are kept apart here. Each block holds one compound with its values, some of them ahead of it.

Assays:
Type in all cases: biochemical
[1] = molecular target: T1, E340N mutant bovine olfactory CNG channel (Bos taurus, UniProt Q03041, E340N); test: Blockage of macroscopic current by external Ca2+ or Mg2+, outside-out patches; conditions: for Ki: mean ± SD
T1 sequence (Q03041 1-663 E340N): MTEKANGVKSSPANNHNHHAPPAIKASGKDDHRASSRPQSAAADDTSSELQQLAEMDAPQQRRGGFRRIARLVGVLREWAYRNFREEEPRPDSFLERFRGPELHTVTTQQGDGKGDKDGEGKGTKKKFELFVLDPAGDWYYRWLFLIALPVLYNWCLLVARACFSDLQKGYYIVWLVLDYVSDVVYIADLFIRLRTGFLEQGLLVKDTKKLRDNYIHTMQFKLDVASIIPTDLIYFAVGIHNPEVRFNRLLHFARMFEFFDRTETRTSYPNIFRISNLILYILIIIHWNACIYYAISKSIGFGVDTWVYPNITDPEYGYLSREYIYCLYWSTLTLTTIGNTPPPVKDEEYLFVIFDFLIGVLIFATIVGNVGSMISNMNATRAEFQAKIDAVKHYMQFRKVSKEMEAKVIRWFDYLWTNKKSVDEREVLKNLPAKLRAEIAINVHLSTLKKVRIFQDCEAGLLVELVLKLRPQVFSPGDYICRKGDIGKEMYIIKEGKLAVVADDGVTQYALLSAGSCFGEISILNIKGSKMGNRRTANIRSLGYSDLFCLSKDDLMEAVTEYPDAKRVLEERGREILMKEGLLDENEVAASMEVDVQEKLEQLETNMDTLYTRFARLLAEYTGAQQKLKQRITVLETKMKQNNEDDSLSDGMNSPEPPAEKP
Outline: (§1)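 Xenopus oocytes injected with wild-type or mutant channel mRNA; outside-out patches with 100 μM cGMP in the pipette. Bath: 110 mM NaCl, 2 mM EDTA, 10 mM HEPES, pH 7.4, plus Ca2+ (NTA-buffered) or Mg2+ (EDTA-buffered); unbuffered above 0.1 mM. Five 1-s ramps (−80 to +80 mV) averaged, leak subtracted. Current normalised to divalent-free current at the same voltage, Hill-fitted per patch; Ki and n given as mean ± SD.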

[2] = molecular target: T1, E340N mutant bovine olfactory CNG channel
[3] = molecular target: T2, E340D mutant bovine olfactory CNG channel (Bos taurus, UniProt Q03041, E340D); test: Blockage of macroscopic current by external Ca2+ or Mg2+, outside-out patches; conditions: for Ki: mean ± SD
T2 sequence (Q03041 1-663 E340D): T1 sequence (Q03041 1-663 E340N) with N340D
Outline: as §1

[4] = molecular target: T3, wild-type bovine olfactory CNG channel (α3 subunit) (Bos taurus, UniProt Q03041)
T3 sequence (Q03041 1-663): T1 sequence (Q03041 1-663 E340N) with N340E

[5] = read-out: K 1/2,cG, −80 mV, single patch, Fig. 1 fit
[6] = −80 mV, single patch, Fig. 1 fit

n, Hill coefficient of blockage ([1]; external Ca2+, +80 mV): 0.6 ± 0.2
Ki ([1]; external Ca2+, +80 mV): 29000 ± 6000 µM
n, Hill coefficient of blockage ([1]; external Ca2+, −80 mV): 0.6 ± 0.1
Ki ([1]; external Ca2+, −80 mV): 6500 ± 4000 µM
effect of external Ca2+ on K 1/2 for cAMP or cGMP ([2]; 1 mM Ca2+ in the patch pipette): did not significantly affect K 1/2
n, Hill coefficient of blockage ([3]; external Ca2+, +80 mV): 1.3 ± 0.5
Ki ([3]; external Ca2+, +80 mV): 18 ± 10 µM
n, Hill coefficient of blockage ([3]; external Ca2+, −80 mV): 1.2 ± 0.5
Ki ([3]; external Ca2+, −80 mV): 47 ± 7 µM
effect of external Ca2+ on K 1/2 for cAMP or cGMP ([4]; 1 mM Ca2+ in the patch pipette): did not significantly affect K 1/2
SMILES: [Ca+2] [Ca^2+]

n, Hill coefficient of blockage ([1]; external Mg2+, +80 mV): 0.6 ± 0.1
Ki ([1]; external Mg2+, +80 mV): 50000 ± 3600 µM
n, Hill coefficient of blockage ([1]; external Mg2+, −80 mV): 0.6 ± 0.1
Ki ([1]; external Mg2+, −80 mV): 17000 ± 7200 µM
n, Hill coefficient of blockage ([3]; external Mg2+, +80 mV): 0.9 ± 0.2
Ki ([3]; external Mg2+, +80 mV): 155 ± 56 µM
n, Hill coefficient of blockage ([3]; external Mg2+, −80 mV): 0.7 ± 0.2
Ki ([3]; external Mg2+, −80 mV): 53 ± 17 µM
SMILES: [Mg+2] [Mg^2+]

n(−80 mV), Hill coefficient ([2]; cGMP): 2.1 ± 0.3
I(−80 mV)/I(+80 mV) ([2]; cGMP-gated current): 0.55 ± 0.10
EC50 ([2]; read-out: K 1/2, cGMP, +80 mV): 5.6 ± 1.8 µM
EC50 ([2]; read-out: K 1/2, cGMP, −80 mV): 7.6 ± 4 µM
EC50 [2, 5]: 6.6 µM
n cG [2, 6]: 2.3
n(−80 mV), Hill coefficient ([4]; cGMP): 2.7 ± 0.2
I(−80 mV)/I(+80 mV) ([4]; cGMP-gated current): 1.11 ± 0.03
EC50 ([4]; read-out: K 1/2, cGMP, +80 mV): 2.6 ± 0.6 µM
EC50 ([4]; read-out: K 1/2, cGMP, −80 mV): 2.5 ± 0.5 µM
EC50 [4, 5]: 3.2 µM
n cG [4, 6]: 2.7
SMILES: Nc1nc2c(ncn2[C@@H]2O[C@@H]3COP(=O)(O)O[C@H]3[C@H]2O)c(=O)[nH]1 [cGMP]
